The results in this text go back to ChEMBL document CHEMBL1148520, “5-(Dimethoxymethyl)-2'-deoxyuridine: a novel gem diether nucleoside with anti-orthopoxvirus activity” (J Med Chem, 2006).

Molecules are shown by their SMILES.

One assay has as its system HFF. Briefly: Cytotoxicity against HFF cell line by neutral red toxicity assay. In kind it is functional. Particulars: Homo sapiens. An outline of the steps:
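Confluent uninfected HFF monolayers exposed to various drug concentrations for 7 days at 37 °C. Viability read by neutral red uptake. CC50 is the concentration reducing neutral red uptake by 50%.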

Assay [1] has as its system Cowpox virus. Put plainly: Antiviral activity against cowpox virus Brighton measured as cytopathogenicity in HFF cells. In kind it is functional, organism-based. On the technique in general: Cytopathic effects are the visible damage that an infection or toxin causes in cultured cells.
A further assay deals with Vaccinia virus. Briefly: Antiviral activity against vaccinia virus Copenhagen assessed as plaque reduction in HFF cells. In kind it is functional, organism-based. Particulars: Orthopoxvirus vaccinia.
Assay [2] concerns Cowpox virus. Put plainly: Antiviral activity against cowpox virus Brighton by plaque reduction in HFF cells. Type of assay: functional, organism-based.

In the case of `CC(=O)OC[C@H]1OC(n2cc(C=O)c(=O)[nH]c2=O)C[C@@H]1OC(C)=O` (stereo not given in full), the CC50 (in general, the concentration that lowers cell viability or growth by half) in the assay with HFF was more than 300 µM. Also, the EC50 (usually the concentration needed to bring the measured effect to its halfway point) in the assay on Cowpox virus [1] is more than 300 µM.

As to `COC(OC)c1cn(C2C[C@H](OC(C)=O)[C@@H](COC(C)=O)O2)c(=O)[nH]c1=O` (stereo not given in full), in the assay on HFF, the CC50 was more than 300 µM. In the assay with Cowpox virus [1], this compound displayed an EC50 of more than 300 µM.

Regarding `CC(=O)OC[C@H]1OC(n2cc(C3OCCO3)c(=O)[nH]c2=O)C[C@@H]1OC(C)=O` (stereo not given in full), the CC50 in the assay with HFF is more than 300 µM. This compound also came in with a 50% effective concentration (EC50) in the assay on Cowpox virus [1] of more than 300 µM.

Turning to `COC(OC)c1cnc(O)nc1O`, in the assay with HFF, the half-maximal cytotoxic concentration (CC50) was more than 300 µM. The same compound gave an EC50 in the assay with Cowpox virus [1] of more than 300 µM.

`CCOC(OCC)c1cn(C2C[C@H](O)[C@@H](CO)O2)c(=O)[nH]c1=O` (stereo not given in full) displayed a CC50 in the assay on HFF of more than 300 µM. Also, in the assay on Cowpox virus [1], the concentration for a half-maximal effect (EC50) was more than 60 µM.

`O=Cc1cn([C@H]2C[C@H](O)[C@@H](CO)O2)c(=O)[nH]c1=O` showed a CC50 with HFF of more than 300 µM. For the same compound, the EC50 in the assay on Cowpox virus [1] is more than 300 µM.

For `CC(=O)OC[C@H]1OC(n2cc(C3OCCCO3)c(=O)[nH]c2=O)C[C@@H]1OC(C)=O` (stereo not given in full), the CC50 in the assay on HFF was more than 300 µM. Also, the EC50 with Cowpox virus [1] is more than 300 µM.

With `COC(OC)c1cn(C2C[C@H](O)[C@@H](CO)O2)c(=O)[nH]c1=O` (stereo not given in full), the concentration giving a half-maximal response (EC50) turned out to be 9 µM in the assay on Vaccinia virus, 7.4 µM in the assay on Cowpox virus [2] and 11.7 µM in the assay on Cowpox virus [1]. For the same compound, the 50% cytotoxic concentration (CC50) with HFF was more than 300 µM.

Regarding `CCOC(OCC)c1cn(C2C[C@H](OC(C)=O)[C@@H](COC(C)=O)O2)c(=O)[nH]c1=O` (stereo not given in full), the concentration for a half-maximal effect (EC50) with Vaccinia virus worked out at 79 µM; in the assay with Cowpox virus [2], 25.8 µM; with Cowpox virus [1], 52.4 µM. This compound displayed a CC50 with HFF of more than 300 µM.

In the assay on HFF, `O=c1[nH]c(=O)n(C2CC(O)[C@@H](CO)O2)cc1C1OCCCO1` (single isomer, unassigned) came in with a CC50 of more than 300 µM. Besides, the concentration giving a half-maximal response (EC50) with Cowpox virus [1] was more than 300 µM.

For `O=c1[nH]c(=O)n(C2CC(O)[C@@H](CO)O2)cc1C1OCCO1` (single isomer, unassigned), the CC50 in the assay with HFF is more than 300 µM. In addition, in the assay with Cowpox virus [1], the EC50 was more than 300 µM.

Turning to `Nc1ccn(C[C@@H](CO)OCP(=O)(O)O)c(=O)n1` [CIDOFOVIR], the EC50 in the assay on Vaccinia virus was determined as 9 µM; in the assay with Cowpox virus [2], 9 µM; with Cowpox virus [1], 8.3 µM. The compound further yielded a CC50 in the assay on HFF of more than 300 µM.
